ChEMBL document CHEMBL3616464, “One-pot synthesis of podophyllotoxin-thiourea congeners by employing NH₂SO₃H/NaI: Anticancer activity, DNA topoisomerase-II inhibition, and apoptosis inducing agents” (Bioorg Med Chem Lett, 2015)
Calls of active or inactive are those of the source. The rule behind the calls is not given here.

Experiments:
[1] = tested on: A549; assay: Cytotoxicity against human A549 cells after 48 hrs by MTT assay; assay type: functional, cell-based; details: A549, 48 h
[2] = tested on: MDA-MB-231; assay: Cytotoxicity against human MDA-MB-231 cells after 48 hrs by MTT assay; assay type: functional, cell-based; details: MDA-MB-231, 48 h
[3] = Cytotoxicity against human RWPE1 cells after 48 hrs by MTT assay; assay type: cell-based; details: RWPE-1, 48 h
[4] = tested on: LNCaP; assay: Cytotoxicity against human LNCAP cells after 48 hrs by MTT assay; assay type: functional, cell-based
[5] = Cytotoxicity against human HGC cells after 48 hrs by MTT assay; assay type: functional, cell-based
[6] = tested on: DU-145; assay: Cytotoxicity against human DU145 cells after 48 hrs by MTT assay; assay type: functional, cell-based; details: DU-145, 48 h
[7] = tested on: HGC; assay: Cytotoxicity against human HGC cells at 100 uM after 48 hrs by MTT assay; assay type: functional, cell-based
[8] = Cytotoxicity against human RWPE1 cells at 100 uM after 48 hrs by MTT assay; assay type: cell-based; details: rwpe-1, 48 h
[9] = tested on: A549; assay: Cytotoxicity against human A549 cells at 100 uM after 48 hrs by MTT assay; assay type: functional, cell-based
[10] = tested on: MDA-MB-231; assay: Cytotoxicity against human MDA-MB-231 cells at 100 uM after 48 hrs by MTT assay; assay type: functional, cell-based
[11] = tested on: LNCaP; assay: Cytotoxicity against human LNCAP cells at 100 uM after 48 hrs by MTT assay; assay type: functional, cell-based
[12] = tested on: DU-145; assay: Cytotoxicity against human DU145 cells at 100 uM after 48 hrs by MTT assay; assay type: functional, cell-based
[13] = Therapeutic index, ratio of IC50 for human RWPE1 cells to IC50 for human LNCAP cells; assay type: cell-based; details: RWPE1 cells versus LNCAP cells, read-out: Ratio IC50
Procedure, shortened: (§1)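 Selectivity expressed as the fold by which the IC50 in normal prostate epithelial RWPE-1 cells exceeds the IC50 in the prostate cancer line (DU-145 or LNCaP).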

[14] = Therapeutic index, ratio of IC50 for human RWPE1 cells to IC50 for human DU145 cells; assay type: cell-based; details: RWPE1 cells versus DU145 cells, read-out: Ratio IC50; procedure, shortened: as §1
[15] = molecular target: DNA topoisomerase 2-alpha (Homo sapiens) (UniProt P11388); assay: Inhibition of topoisomerase-2 (unknown origin) using kDNA assessed as increase of catenated kDNA level at 100 uM after 10 mins using ethidium bromide staining by agarose gel electrophoresis
DNA topoisomerase 2-alpha (Homo sapiens), sequence (P11388 whole entry): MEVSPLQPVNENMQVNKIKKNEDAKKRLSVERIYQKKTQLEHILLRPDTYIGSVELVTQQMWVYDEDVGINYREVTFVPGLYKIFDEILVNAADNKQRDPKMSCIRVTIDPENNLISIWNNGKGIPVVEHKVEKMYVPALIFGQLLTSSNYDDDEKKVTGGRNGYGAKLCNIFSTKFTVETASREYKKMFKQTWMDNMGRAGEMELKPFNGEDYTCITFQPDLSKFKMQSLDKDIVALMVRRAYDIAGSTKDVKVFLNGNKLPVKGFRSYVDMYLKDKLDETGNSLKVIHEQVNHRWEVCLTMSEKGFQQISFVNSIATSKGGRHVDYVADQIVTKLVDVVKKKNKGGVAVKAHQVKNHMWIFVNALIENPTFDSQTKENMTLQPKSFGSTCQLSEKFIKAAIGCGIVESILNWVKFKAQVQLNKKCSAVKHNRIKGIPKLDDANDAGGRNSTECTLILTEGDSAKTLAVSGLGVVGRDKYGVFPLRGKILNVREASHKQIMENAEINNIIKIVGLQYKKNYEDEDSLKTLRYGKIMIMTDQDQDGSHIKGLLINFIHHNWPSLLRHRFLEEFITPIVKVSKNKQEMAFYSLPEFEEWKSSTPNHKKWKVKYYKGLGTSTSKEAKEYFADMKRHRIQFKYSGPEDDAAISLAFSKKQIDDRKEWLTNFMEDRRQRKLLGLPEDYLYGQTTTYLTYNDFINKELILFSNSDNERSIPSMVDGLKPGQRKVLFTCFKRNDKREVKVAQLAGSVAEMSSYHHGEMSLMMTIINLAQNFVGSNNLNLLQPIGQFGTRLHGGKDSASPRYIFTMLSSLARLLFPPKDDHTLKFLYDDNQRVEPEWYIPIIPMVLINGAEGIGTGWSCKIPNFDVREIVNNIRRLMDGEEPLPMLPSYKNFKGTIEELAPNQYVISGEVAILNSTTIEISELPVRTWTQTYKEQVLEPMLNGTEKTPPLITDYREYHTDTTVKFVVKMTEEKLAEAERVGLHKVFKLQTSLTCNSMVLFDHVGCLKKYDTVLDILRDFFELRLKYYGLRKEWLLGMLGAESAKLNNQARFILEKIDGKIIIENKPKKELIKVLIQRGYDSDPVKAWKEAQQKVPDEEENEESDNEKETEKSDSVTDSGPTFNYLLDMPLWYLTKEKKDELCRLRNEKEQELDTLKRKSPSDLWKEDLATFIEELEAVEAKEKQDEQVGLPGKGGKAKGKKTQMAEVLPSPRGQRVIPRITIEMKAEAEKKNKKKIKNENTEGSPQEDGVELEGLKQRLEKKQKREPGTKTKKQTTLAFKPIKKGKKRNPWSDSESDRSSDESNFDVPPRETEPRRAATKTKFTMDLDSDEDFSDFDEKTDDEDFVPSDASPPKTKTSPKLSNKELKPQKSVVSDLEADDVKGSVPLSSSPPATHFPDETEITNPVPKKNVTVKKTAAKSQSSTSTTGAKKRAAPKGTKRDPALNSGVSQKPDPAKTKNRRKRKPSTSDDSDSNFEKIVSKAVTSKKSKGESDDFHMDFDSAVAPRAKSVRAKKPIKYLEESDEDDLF
Procedure, shortened: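 Drug-screening kit decatenation assay: catenated DNA incubated with topoisomerase II (5 units) and test agent, with etoposide as reference. Products were resolved by gel and visualised. Inhibition was judged by catenated DNA remaining in the wells, compared with nicked circular, relaxed circular or linear DNA forms.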

## COc1cc([C@@H]2c3cc4c(cc3[C@@H](NC(=S)Nc3ccc(C(C)C)cc3)[C@H]3COC(=O)[C@H]23)OCO4)cc(OC)c1OC
[1]
  IC50: 62 µM
[2]
  IC50: > 100 µM
[3]
  IC50: > 100 µM
[4]
  IC50: 84.8 µM
[5]
  IC50: > 100 µM
[6]
  IC50: 59.9 µM

## COc1cc([C@@H]2c3cc4c(cc3[C@@H](NC(=S)Nc3ccc(OCc5ccccc5)cc3)[C@H]3COC(=O)[C@H]23)OCO4)cc(OC)c1OC
[7]
  Activity: inactive
[8]
  Activity: Non-toxic
[9]
  Activity: inactive
[10]
  Activity: inactive
[11]
  Activity: inactive
[12]
  Activity: inactive

## COc1cc(NC(=S)N[C@@H]2c3cc4c(cc3[C@@H](c3cc(OC)c(OC)c(OC)c3)[C@H]3C(=O)OC[C@@H]32)OCO4)ccc1[N+](=O)[O-]
[7]
  Activity: inactive
[8]
  Activity: Non-toxic
[9]
  Activity: inactive
[10]
  Activity: inactive
[11]
  Activity: inactive
[12]
  Activity: inactive

## CCOC(=O)c1ccc(NC(=S)N[C@@H]2c3cc4c(cc3[C@@H](c3cc(OC)c(OC)c(OC)c3)[C@H]3C(=O)OC[C@@H]32)OCO4)cc1
[1]
  IC50: > 100 µM
[13]
  selectivity ratio: 11.6
[2]
  IC50: > 100 µM
[3]
  IC50: 64 µM
[4]
  IC50: 5.49 µM
[5]
  IC50: 45.4 µM
[6]
  IC50: 2.37 µM
[14]
  selectivity ratio: 27

## COc1cc([C@@H]2c3cc4c(cc3[C@@H](NC(=S)Nc3c(C)cc(C)cc3C)[C@H]3COC(=O)[C@H]23)OCO4)cc(OC)c1OC
[13]
  selectivity ratio: 1.8
[2]
  IC50: 19.4 µM
[3]
  IC50: 71.7 µM
[4]
  IC50: 39.8 µM
[5]
  IC50: 60.3 µM
[6]
  IC50: 10.6 µM
[9]
  Activity: inactive
[14]
  selectivity ratio: 6.8

## COc1cc([C@@H]2c3cc4c(cc3[C@@H](NC(=S)Nc3ccccc3F)[C@H]3COC(=O)[C@H]23)OCO4)cc(OC)c1OC
[2]
  IC50: > 100 µM
[3]
  IC50: > 100 µM
[4]
  IC50: > 100 µM
[5]
  IC50: 22.4 µM
[6]
  IC50: 63.3 µM
[9]
  Activity: inactive

## COc1cc([C@@H]2c3cc4c(cc3[C@@H](NC(=S)Nc3ccc(Cl)c(Cl)c3)[C@H]3COC(=O)[C@H]23)OCO4)cc(OC)c1OC
[2]
  IC50: 11.9 µM
[3]
  IC50: > 100 µM
[4]
  IC50: 20 µM
[5]
  IC50: 86.1 µM
[6]
  IC50: 14.1 µM
[9]
  Activity: inactive

## COc1ccc(NC(=S)N[C@@H]2c3cc4c(cc3[C@@H](c3cc(OC)c(OC)c(OC)c3)[C@H]3C(=O)OC[C@@H]32)OCO4)c(OC)c1
[7]
  Activity: inactive
[8]
  Activity: Non-toxic
[9]
  Activity: inactive
[10]
  Activity: inactive
[11]
  Activity: inactive
[12]
  Activity: inactive

## COc1cc([C@@H]2c3cc4c(cc3[C@H](O)[C@H]3COC(=O)[C@H]23)OCO4)cc(OC)c1OC [PODOFILOX]
[1]
  IC50: 129 µM

## COc1cc([N+](=O)[O-])ccc1NC(=S)N[C@@H]1c2cc3c(cc2[C@@H](c2cc(OC)c(OC)c(OC)c2)[C@H]2C(=O)OC[C@@H]21)OCO3
[7]
  Activity: inactive
[8]
  Activity: Non-toxic
[9]
  Activity: inactive
[10]
  Activity: inactive
[11]
  Activity: inactive
[12]
  Activity: inactive

## COc1ccc(NC(=S)N[C@@H]2c3cc4c(cc3[C@@H](c3cc(OC)c(OC)c(OC)c3)[C@H]3C(=O)OC[C@@H]32)OCO4)c([N+](=O)[O-])c1
[1]
  IC50: 35.1 µM
[13]
  selectivity ratio: 3.1
[2]
  IC50: 39.8 µM
[3]
  IC50: 78.4 µM
[4]
  IC50: 25.6 µM
[5]
  IC50: 33.4 µM
[6]
  IC50: 12.2 µM
[14]
  selectivity ratio: 6.4

## COc1ccc(OC)c(NC(=S)N[C@@H]2c3cc4c(cc3[C@@H](c3cc(OC)c(OC)c(OC)c3)[C@H]3C(=O)OC[C@@H]32)OCO4)c1
[7]
  Activity: inactive
[8]
  Activity: Non-toxic
[9]
  Activity: inactive
[10]
  Activity: inactive
[11]
  Activity: inactive
[12]
  Activity: inactive

## COc1cc(NC(=S)N[C@@H]2c3cc4c(cc3[C@@H](c3cc(OC)c(OC)c(OC)c3)[C@H]3C(=O)OC[C@@H]32)OCO4)cc(OC)c1
[7]
  Activity: inactive
[8]
  Activity: Non-toxic
[9]
  Activity: inactive
[10]
  Activity: inactive
[11]
  Activity: inactive
[12]
  Activity: inactive

## COc1cc([C@@H]2c3cc4c(cc3[C@@H](NC(=S)Nc3ccc(C#N)cc3)[C@H]3COC(=O)[C@H]23)OCO4)cc(OC)c1OC
[7]
  Activity: inactive
[9]
  Activity: inactive
[10]
  Activity: inactive
[11]
  Activity: inactive
[12]
  Activity: inactive

## COc1cc([C@@H]2c3cc4c(cc3[C@@H](NC(=S)Nc3ccc(F)cc3)[C@H]3COC(=O)[C@H]23)OCO4)cc(OC)c1OC
[7]
  Activity: inactive
[8]
  Activity: Non-toxic
[9]
  Activity: inactive
[10]
  Activity: inactive
[11]
  Activity: inactive
[12]
  Activity: inactive

## COc1cc([C@@H]2c3cc4c(cc3[C@@H](NC(=S)Nc3cccc(F)c3)[C@H]3COC(=O)[C@H]23)OCO4)cc(OC)c1OC
[7]
  Activity: inactive
[8]
  Activity: Non-toxic
[9]
  Activity: inactive
[10]
  Activity: inactive
[11]
  Activity: inactive
[12]
  Activity: inactive

## COc1cc([C@@H]2c3cc4c(cc3[C@@H](NC(=S)Nc3ccc(C(F)(F)F)cc3)[C@H]3COC(=O)[C@H]23)OCO4)cc(OC)c1OC
[1]
  IC50: 14.8 µM
[15]
  inhibition: Active
[13]
  selectivity ratio: 4.7
[2]
  IC50: 7.58 µM
[3]
  IC50: 16.9 µM
[4]
  IC50: 3.56 µM
[5]
  IC50: 56.8 µM
[6]
  IC50: 1.96 µM
[14]
  selectivity ratio: 8.6

## COc1cc([C@@H]2c3cc4c(cc3[C@@H](O[C@@H]3O[C@@H]5CO[C@@H](C)O[C@H]5[C@H](O)[C@H]3O)[C@H]3COC(=O)[C@H]23)OCO4)cc(OC)c1O [ETOPOSIDE]
[1]
  IC50: 38.5 µM
[15]
  inhibition: Active
[2]
  IC50: 49.4 µM
[3]
  IC50: 27.6 µM
[4]
  IC50: 50.3 µM
[5]
  IC50: 10.9 µM
[6]
  IC50: 5.21 µM
[14]
  selectivity ratio: 5.3

## COc1ccc(NC(=S)N[C@@H]2c3cc4c(cc3[C@@H](c3cc(OC)c(OC)c(OC)c3)[C@H]3C(=O)OC[C@@H]32)OCO4)cc1OC
[1]
  IC50: 65.5 µM
[2]
  IC50: > 100 µM
[3]
  IC50: > 100 µM
[4]
  IC50: > 100 µM
[5]
  IC50: 23.7 µM
[6]
  IC50: 58.8 µM

## COc1cc([C@@H]2c3cc4c(cc3[C@@H](NC(=S)Nc3ccc([N+](=O)[O-])cc3)[C@H]3COC(=O)[C@H]23)OCO4)cc(OC)c1OC
[1]
  IC50: 44 µM
[2]
  IC50: 31.8 µM
[3]
  IC50: 56.7 µM
[4]
  IC50: 53.1 µM
[5]
  IC50: 69.6 µM
[6]
  IC50: 7.89 µM
[14]
  selectivity ratio: 7.2

## COc1cc([C@@H]2c3cc4c(cc3[C@@H](NC(=S)Nc3cccc(C(F)(F)F)c3)[C@H]3COC(=O)[C@H]23)OCO4)cc(OC)c1OC
[2]
  IC50: 17.9 µM
[3]
  IC50: > 100 µM
[4]
  IC50: 22.2 µM
[5]
  IC50: 12.9 µM
[6]
  IC50: 21 µM
[9]
  Activity: inactive

## COc1cc([C@@H]2c3cc4c(cc3[C@@H](NC(=S)Nc3ccccc3C(F)(F)F)[C@H]3COC(=O)[C@H]23)OCO4)cc(OC)c1OC
[1]
  IC50: > 100 µM
[13]
  selectivity ratio: 3.4
[2]
  IC50: 85.7 µM
[3]
  IC50: 44.5 µM
[4]
  IC50: 12.9 µM
[5]
  IC50: 86 µM
[6]
  IC50: 2.34 µM
[14]
  selectivity ratio: 19
